Measurements: ChEMBL document CHEMBL1156837, “Synthesis and the biological evaluation of arylnaphthalene lignans as anti-hepatitis B virus agents” (Bioorg Med Chem, 2010)
The source made the active and inactive calls. The calls are words filed in the database; no cut-off is given here.

Experiments:
[1] = Cytotoxicity against human HepA2 cells after 48 hrs by MTT assay; format: cell-based
How it was run: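 HepA2 cells seeded in 96-well plates in DMEM and treated with various concentrations of compound for 2 days; cell number measured by MTT; CC50 taken as concentration giving cell growth at 50% of untreated cells.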

[2] = test system: Hepatitis B virus; assay: Antiviral activity against Hepatitis B virus in human HepA2 cells assessed as reduction of HBsAg secretion after 48 hrs by enzyme immunoassay; format: functional, organism-based
How it was run: (§1)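 HepA2 cells (HepG2 carrying tandem-repeat full-length HBV DNA) seeded at 8 × 10⁴ cells/well in DMEM with 10% fetal calf serum, attached overnight, washed twice with PBS pH 7.0, then exposed to various concentrations in serum-free DMEM for 48 h. Secreted HBsAg and HBeAg in medium measured by enzyme immunoassay; EC50 as concentration giving 50% of untreated level; mean ± SD, n = 3.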

[3] = test system: Hepatitis B virus; assay: Suppression of viral core protein promoter activity of Hepatitis B virus in human HepA2 cells at 3 uM by luciferase reporter gene assay; format: functional, organism-based
How it was run: (§2)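 HepA2 cells transfected by lipofectamine 2000 with HBV S1P, S2P, core, X or enhancer I/X promoter–luciferase constructs plus β-gal vector, then held in serum-free DMEM with compound (0.9 or 3.0 µM) for 48 h. Lysate luciferase normalized to protein (Bradford) and β-gal, untreated set to one; mean ± SEM, at least three independent experiments.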

[4] = test system: Hepatitis B virus; assay: Antiviral activity against Hepatitis B virus ayw in human 1.3ES2 cells stably transfected with 1.3 fold wild type HBV ayw strain genome cells assessed as reduction of viral pregenomic RNA level after 2 days by Northern blot; format: functional, organism-based
How it was run: (§3)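 1.3ES2 cells (HepG2 with 1.3 copies of HBV genome integrated) grown in DMEM with 10% fetal calf serum to confluence in 100 mm dishes, then switched to serum-free DMEM with compound (0, 1.5, 3.0, 9.0 µM) for 48 h. Total RNA Northern-hybridized with HBV DNA probe; 3.5-kb and 2.4/2.1-kb transcripts read, GAPDH mRNA as internal marker; representative of three independent experiments.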

[5] = test system: Hepatitis B virus; assay: Antiviral activity against Hepatitis B virus ayw in human 1.3ES2 cells stably transfected with 1.3 fold wild type HBV ayw strain genome cells assessed as reduction of major HbsAg mRNA level after 2 days by Northern blot; format: functional, organism-based; how it was run: as §3
[6] = test system: Hepatitis B virus; assay: Antiviral activity against Hepatitis B virus ayw in human 1.3ES2 cells stably transfected with 1.3 fold wild type HBV ayw strain genome cells assessed as reduction of viral DNA level after 6 days by RT-PCR; format: functional, organism-based
[7] = test system: Hepatitis B virus; assay: Suppression of enhancer 1 promoter activity of Hepatitis B virus in human HepA2 cells at 3 uM by luciferase reporter gene assay; format: functional, organism-based; how it was run: as §2
[8] = test system: Hepatitis B virus; assay: Suppression of major viral surface promoter activity of Hepatitis B virus in human HepA2 cells at 3 uM by luciferase reporter gene assay; format: functional, organism-based; how it was run: as §2
[9] = test system: Hepatitis B virus; assay: Suppression of large viral surface antigen promoter activity of Hepatitis B virus in human HepA2 cells at 3 uM by luciferase reporter gene assay; format: functional, organism-based; how it was run: as §2
[10] = test system: Hepatitis B virus; assay: Antiviral activity against Hepatitis B virus ayw in human M33 cells containing Lamivudine resistant HBV genome with DNA polymerase L515M/M539V mutation genome cells assessed as reduction of viral DNA level after 6 days by RT-PCR; format: functional, organism-based
How it was run: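 M33 cells (HepG2 carrying HBV with the L515M/M539V polymerase double mutation) were maintained in DMEM with 10% FCS at 37 °C under 5% CO₂. Cells were seeded at 5 × 10⁶ per 100 mm dish and treated with graded drug concentrations in serum-free DMEM. Viral DNA was extracted from the medium and quantified by real-time PCR against an HBV plasmid standard curve (10³–10⁷ copies), reported as mean, SD, n = 3.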

[11] = test system: Hepatitis B virus; assay: Suppression of viral X protein promoter activity of Hepatitis B virus in human HepA2 cells at 3 uM by luciferase reporter gene assay; format: functional, organism-based; how it was run: as §2
[12] = test system: Hepatitis B virus; assay: Antiviral activity against Hepatitis B virus in human HepA2 cells assessed as reduction of HBsAg secretion after 48 hrs by ELISA; format: functional, organism-based; conditions: HepA2, 48 h; how it was run: as §1
[13] = test system: Hepatitis B virus; assay: Antiviral activity against Hepatitis B virus in human HepA2 cells assessed as reduction of HBeAg secretion after 48 hrs by ELISA; format: functional, organism-based; conditions: HepA2, 48 h; how it was run: as §1
[14] = test system: Hepatitis B virus; assay: Antiviral activity against Hepatitis B virus ayw in human 1.3ES2 cells stably transfected with 1.3 fold wild type HBV ayw strain genome cells assessed as reduction of viral core protein level after 2 days by Western blot; format: functional, organism-based
How it was run: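 1.3ES2 cells in 100 mm dishes treated with compound (0, 1.5, 3.0, 9.0 µM) in serum-free DMEM for 48 h; total cell lysates resolved by SDS-PAGE and immunoblotted with mouse anti-HBV core antibody.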

[15] = test system: Hepatitis B virus; assay: Antiviral activity against Hepatitis B virus ayw in human 1.3ES2 cells stably transfected with 1.3 fold wild type HBV ayw strain genome cells assessed as reduction of HbeAg mRNA level after 2 days by Northern blot; format: functional, organism-based; how it was run: as §3
[16] = test system: Hepatitis B virus; assay: Antiviral activity against Hepatitis B virus ayw in human 1.3ES2 cells stably transfected with 1.3 fold wild type HBV ayw strain genome cells assessed as reduction of large HbsAg mRNA level after 2 days by Northern blot; format: functional, organism-based; how it was run: as §3
[17] = Cytotoxicity against human HepA2 cells assessed as effect on cell proliferation after 48 hrs by WST1 dye reduction assay; format: cell-based; conditions: hepa2, 48 h
How it was run: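 HepA2 cells treated alongside the antigen assay in serum-free DMEM for 48 h after PBS wash; WST-1 added for 0.5 h and formazan formation used to estimate viable cells per well; mean ± SD, n = 3.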

[18] = Hepatitis B virus, HepA2, 48 h, read-out: EC50

SMILES | CC50 at 48 h [1] | EC50 [2, 18] | other results
O=C1OCc2c1cc1c(Br)cc3c(c1c2-c1cc2c(cc1Br)OCO2)OCO3 | > 12.5 µM | > 12.5 µM | 
COc1ccc(-c2c3c(cc4ccc5c(c24)OCO5)C(=O)OC3=O)cc1OCc1ccccc1 | > 12.5 µM | > 12.5 µM | 
O=C(O)c1cc2ccc3c(c2c(-c2ccc4c(c2)OCO4)c1CO)OCO3 | > 12.5 µM | 0.89 µM | 
COC(=O)c1c(C(=O)OC)c(-c2ccc3c(c2)OCO3)c2c3c(ccc2c1OC)OCO3 | 8.93 µM | > 12.5 µM | 
O=C1OCc2c1cc1ccc3c(c1c2-c1ccc2c(c1)OCO2)OCO3 [HELIOXANTHIN] | 11.3 µM | 0.16 µM | 
CC(=O)OCCN1C(=O)c2cc3ccc4c(c3c(-c3ccc5c(c3)OCO5)c2C1=O)OCO4 | > 12.5 µM | > 12.5 µM | inhibition [3]: inactive; inhibition [4]: inactive; inhibition [5]: inactive; inhibition [6]: inactive; inhibition [7]: inactive; inhibition [8]: inactive; inhibition [9]: inactive; inhibition [10]: inactive; inhibition [11]: inactive
CCOC(=O)c1cc2ccc3c(c2c(-c2ccc4c(c2)OCO4)c1C(=O)OCC)OCO3 | > 12.5 µM | > 12.5 µM | 
O=C1OCc2c1cc1ccc3c(c1c2-c1ccc(OC(F)(F)F)cc1)OCO3 | > 12.5 µM | > 12.5 µM | 
COc1cc(-c2c3c(cc4ccc5c(c24)OCO5)C(=O)OC3)ccc1OCc1ccccc1 | > 12.5 µM | > 12.5 µM | 
COc1ccc(-c2c3c(cc4ccc5c(c24)OCO5)C(=O)OC3)cc1OCc1ccccc1 | > 12.5 µM | > 12.5 µM | 
O=C1OC(=O)c2c1cc1ccc3c(c1c2-c1ccc(OC(F)(F)F)cc1)OCO3 |  |  | EC50 ([2]; hepa2): Not Active
O=C1OCc2c1cc1ccc3c(c1c2-c1ccc(O)c(O)c1)OCO3 | 7.01 µM | 3.06 µM | 
O=C1OC(=O)c2c1cc1ccc3c(c1c2-c1ccc2c(c1)OCO2)OCO3 | 11.8 µM | > 12.5 µM | 
CC(=O)OCc1cc2ccc3c(c2c(-c2ccc4c(c2)OCO4)c1C=O)OCO3 | 4.69 µM | > 12.5 µM | 
BrCc1cc2ccc3c(c2c(-c2ccc4c(c2)OCO4)c1CBr)OCO3 |  |  | EC50 ([2]; hepa2): Not Active
COC(=O)c1c(C(=O)O)c(OC)c2ccc3c(c2c1-c1ccc2c(c1)OCO2)OCO3 | 7.87 µM | > 12.5 µM | 
COc1cc(-c2c3c(cc4ccc5c(c24)OCO5)COC3=O)ccc1OCc1ccccc1 |  |  | EC50 ([2]; hepa2): Not Active
O=C1OCc2cc3ccc4c(c3c(-c3ccc5c(c3)OCO5)c21)OCO4 | > 12.5 µM | 2.18 µM | 
N#Cc1cc2c(c3c(-c4ccc5c(c4)OCO5)c4c(cc13)C(=O)OC4)OCO2 | > 12.5 µM | > 12.5 µM | 
OCc1cc2ccc3c(c2c(-c2ccc4c(c2)OCO4)c1CO)OCO3 | > 12.5 µM | 1.41 µM | 

SMILES | CC50 at 48 h [1] | EC50 [2, 18] | other results
COc1ccc(-c2c3c(cc4ccc5c(c24)OCO5)COC3=O)cc1OCc1ccccc1 | > 12.5 µM | > 12.5 µM | 
O=C1OCc2c1cc1c(Br)cc3c(c1c2-c1ccc2c(c1)OCO2)OCO3 | 6.33 µM | > 12.5 µM | 
O=C1OCc2c1cc1ccc3c(c1c2-c1ccc(OCc2ccccc2)c(OCc2ccccc2)c1)OCO3 | > 12.5 µM | > 12.5 µM | 
O=C1OC(=O)c2c1cc1ccc3c(c1c2-c1ccc(OCc2ccccc2)c(OCc2ccccc2)c1)OCO3 | > 12.5 µM | > 12.5 µM | 
N#Cc1cc2c(c3c(-c4cc5c(cc4Br)OCO5)c4c(cc13)C(=O)OC4)OCO2 | > 12.5 µM | > 12.5 µM | 
CC(=O)OCc1cc2ccc3c(c2c(-c2ccc4c(c2)OCO4)c1COC(C)=O)OCO3 | 6.91 µM | 1.22 µM | 
O=C1c2cc3ccc4c(c3c(-c3ccc5c(c3)OCO5)c2C(=O)N1CCO)OCO4 | > 12.5 µM | > 12.5 µM | 
O=C1OCc2cc3ccc4c(c3c(-c3ccc(OCc5ccccc5)c(OCc5ccccc5)c3)c21)OCO4 | > 12.5 µM | > 12.5 µM | 
O=C1C=Cc2cc3c(c(-c4ccc5c(c4)OCO5)c2C1=O)COC3=O | 7.49 µM | > 12.5 µM | 
COc1cc(-c2c3c(cc4ccc5c(c24)OCO5)C(=O)OC3=O)ccc1OCc1ccccc1 | 11.7 µM | > 12.5 µM | 
COC(=O)c1c(C(=O)O)c(O)c2ccc3c(c2c1-c1ccc2c(c1)OCO2)OCO3 | 7.01 µM | > 12.5 µM | 
COc1ccc(-c2c3c(cc4ccc5c(c24)OCO5)C(=O)OC3=O)cc1OC |  |  | EC50 ([2]; hepa2): Not Active
O=Cc1cc2ccc3c(c2c(-c2ccc4c(c2)OCO4)c1C=O)OCO3 | 5.31 µM | 2.39 µM | 
COc1ccc(-c2c3c(cc4ccc5c(c24)OCO5)C(=O)OC3)cc1OC | 5.86 µM | 7.64 µM | 
Nc1ccn([C@@H]2CS[C@H](CO)O2)c(=O)n1 |  |  | inhibition [6]: Active; inhibition [10]: inactive
CC(=O)OCc1cc2ccc3c(c2c(-c2ccc4c(c2)OCO4)c1CO)OCO3 | > 12.5 µM | 0.42 µM | 
COC(=O)c1c(C(=O)OC)c(-c2ccc3c(c2)OCO3)c2c3c(ccc2c1O)OCO3 | 7.04 µM | > 12.5 µM | 
COc1ccc(-c2c3c(cc4ccc5c(c24)OCO5)C(=O)OC3)cc1O | 10.1 µM | 0.14 µM | EC50 [12]: 0.06 µM; inhibition [3]: Active; EC50 [13]: 0.14 µM; inhibition [6]: Dose-dependent effect; inhibition [7]: Active; inhibition [14]: Dose-dependent effect; inhibition [8]: Active; inhibition [9]: Active; inhibition [10]: Dose-dependent effect; inhibition [15]: Dose-dependent effect; inhibition [11]: inactive; inhibition [16]: Dose-dependent effect; Activity [17]: Non-toxic
COc1cc(-c2c3c(cc4ccc5c(c24)OCO5)C(=O)OC3)ccc1O | > 12.5 µM | 1.89 µM | 
